Source: PubChem (several laboratories)
Platelet DG rel: modulates dense granule release in human platelets | human platelet-rich plasma, SFLLRN dense granule ATP release, luminescence | inhibition, %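 (compounds screened at 7.5 µM in platelet-rich plasma)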 | actives 0.22% (n = 300,000);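 active means mean replicate score, as percent of positive control, at or above 50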
VLA-4 inh: inhibition in a human VLA-4 binding assay; P13612; VLA-4 expressing cells, ligand binding flow cytometry; inhibition, % (about 7 µM as worked out from the volumes in the protocol); actives 0.2% (n = 330,000); in the data active means inhibition above about 50%
Target sequence (P13612 whole entry, looked up): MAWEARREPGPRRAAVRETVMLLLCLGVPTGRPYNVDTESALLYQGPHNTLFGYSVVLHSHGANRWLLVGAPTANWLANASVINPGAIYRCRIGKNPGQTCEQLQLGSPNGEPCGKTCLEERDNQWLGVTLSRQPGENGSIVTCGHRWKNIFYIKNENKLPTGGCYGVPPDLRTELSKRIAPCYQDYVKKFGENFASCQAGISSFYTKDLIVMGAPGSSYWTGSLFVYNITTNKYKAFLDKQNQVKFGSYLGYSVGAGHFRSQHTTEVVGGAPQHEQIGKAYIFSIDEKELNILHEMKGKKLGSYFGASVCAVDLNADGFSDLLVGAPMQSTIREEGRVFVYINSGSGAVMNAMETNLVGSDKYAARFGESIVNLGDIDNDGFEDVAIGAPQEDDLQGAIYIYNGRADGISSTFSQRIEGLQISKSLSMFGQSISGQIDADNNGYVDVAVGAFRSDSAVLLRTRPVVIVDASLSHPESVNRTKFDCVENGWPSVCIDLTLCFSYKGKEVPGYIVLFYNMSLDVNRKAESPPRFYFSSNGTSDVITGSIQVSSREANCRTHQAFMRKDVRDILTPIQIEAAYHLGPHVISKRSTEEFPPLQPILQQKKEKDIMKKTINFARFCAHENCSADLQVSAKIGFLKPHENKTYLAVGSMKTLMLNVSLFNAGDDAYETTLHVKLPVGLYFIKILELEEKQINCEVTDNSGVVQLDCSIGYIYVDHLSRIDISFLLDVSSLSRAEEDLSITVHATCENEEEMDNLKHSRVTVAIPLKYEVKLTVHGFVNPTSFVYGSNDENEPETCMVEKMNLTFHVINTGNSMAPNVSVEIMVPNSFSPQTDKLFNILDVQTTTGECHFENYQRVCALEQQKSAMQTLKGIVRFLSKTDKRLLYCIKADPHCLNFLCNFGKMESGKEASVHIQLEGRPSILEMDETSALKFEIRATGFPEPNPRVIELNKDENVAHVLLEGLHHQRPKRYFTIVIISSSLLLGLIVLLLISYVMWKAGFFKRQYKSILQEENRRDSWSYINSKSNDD
Myeloid diff 2: compounds promoting myeloid differentiation. ER-HoxA9 myeloid progenitors, lysozyme-GFP differentiation, flow cytometry. calls only at 10 µM. actives 1% (n = 360,000). AID 624256;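 active means normalized GFP-positive differentiation at or above the plate's own cutoff, the solvent-only control mean plus 3 SD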;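 further: cells exposed to compound for four days before flow analysis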
SENP1 inh: inhibitors of human SENP1 SUMO protease catalytic domain | actives 0.21% (n = 360,000) | recombinant SENP1 catalytic domain, CyPet-SUMO1-YPet FRET cleavage | inhibition, % at 10 µM | Q9P0U3;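 active means inhibition at least 30% at 10 µM, raw YFP signal under a set limit, fluorescence ratio 0.5 to 1.5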
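Material: hSENP1 catalytic domain, recombinant; medium: Tris pH 8 with BME, BSA, NP40 and catalase; compound: single concentration of 10 µM compound, 0.5% DMSO final; technique: FRET read of cyan and yellow fluorescence; timing: 50 min enzyme reaction, room temperature, light-protected; reagent: SFCypet-SUMO1-SFYpet substrate at 25 nM; control set: no-enzyme low, enzyme-DMSO high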
Of the large screens only hits and unclear results are named; the others gave an inactive call. Compounds with a hit are over-represented: about 1.5% of the library has one in this group of screens.

O=C(N/N=C/c1cn(-c2ccccc2)nc1-c1cc2ccccc2o1)c1ccncc1	Myeloid diff 2 active
CC(=O)c1c(C)[nH]c(C(=O)OCC(=O)Nc2cc(C(F)(F)F)ccc2N2CCOCC2)c1C	Myeloid diff 2 active
COc1ccc(CNC(=O)c2ccc(Cl)c(S(=O)(=O)N3CCOCC3)c2)cc1OC	Myeloid diff 2 active (no result: Platelet DG rel)
S=C(Nc1ccccc1)N1CCN(C2CCCCC2)CC1	Myeloid diff 2 active
N#CC1(NC(=O)COC(=O)/C=C/c2ccc3ccccc3n2)CCCCC1	none
CC/C(C)=N/NC(=O)c1[nH]c2ccc(C)cc2c1-c1ccccc1	Myeloid diff 2 active
CCOc1ccc(NC(=O)/C(C#N)=C/c2ccc(N3CCCC3)c(C)c2)cc1	Myeloid diff 2 active (no result: Platelet DG rel)
COc1cccc(C(=O)NN=C2CCCC2)c1	Myeloid diff 2 inconclusive
c1ccc(-c2nc(-c3ccccn3)no2)cc1	none
CCC(C)(C)NC(=O)CN(Cc1ccc(OC)cc1)C(=O)CCC(=O)Nc1nccs1	none
CC(=O)c1c(C)[nH]c(C(=O)OCC(=O)NCc2ccc3c(c2)OCO3)c1C	Myeloid diff 2 active (no result: Platelet DG rel)
CCOc1ccc(N=C(C)c2ccccc2O)cc1	Myeloid diff 2 active
Cc1ccc(C)c(S(=O)(=O)N2CCN(C(=O)C3CCN(c4ncnc5sc(C)c(C)c45)CC3)CC2)c1	Myeloid diff 2 active
O=S(=O)(c1cc(Cl)ccc1Cl)N1CCN(c2ccccn2)CC1	none
COc1cccc(CC2(CO)CCN(C(=O)NCCc3ccccc3)CC2)c1	Myeloid diff 2 active
CCCc1cc(=O)oc2cc(OCC(=O)N3CCc4ccccc43)ccc12	Platelet DG rel 74
O=C(Nc1ccnn1C1CCN(Cc2cccc(OCCO)c2)CC1)C1CCOC1 (stereo not given)	none
Cc1cc(O)c(C(C)C)cc1N=Nc1ccccc1C(=O)O	none
O=C(O)c1ccccc1C(=O)Nc1ccc(Oc2ccc3ccccc3c2)cc1	Myeloid diff 2 active
C=CCN1C(=O)[C@@H]2Cc3c([nH]c4ccccc34)C(c3ccc(O)cc3)N2C1=S (stereo not given in full)	Myeloid diff 2 active
O=C(Nc1ccnn1C1CCN(CCCc2ccccc2)CC1)c1ccccc1Cl	none
COc1cc2c(cc1OC)-c1cc(Nc3ccccc3Br)nc(=O)n1CC2	Platelet DG rel 94
c1ccc(-c2ccc(-c3nc(-c4ccccn4)no3)cc2)cc1	Platelet DG rel 95
CCOC(=O)C1CCN(CC(C)(C)NS(=O)(=O)c2ccccc2)CC1	none
Cc1coc(NC(=O)CSc2nc(-c3ccc(Cl)cc3)cc(C(F)(F)F)c2C#N)n1	Myeloid diff 2 active
Cn1c(-c2cnn(-c3ccccc3)c2N)n[nH]c1=S	Platelet DG rel 61
COc1cc2c(cc1OC)-c1cc(Nc3ccc(C)cc3)nc(=O)n1CC2	Platelet DG rel 113
Cc1ccc(S(=O)(=O)N(CC2CO2)c2cc(Cl)ccc2Cl)cc1 (stereo not given)	none
C=CCCN(Cc1ccccc1)S(=O)(=O)c1cc(Br)ccc1Br	none (no result: Platelet DG rel)
CCCCN1C(=O)Cc2c1nc(N)c1c(N)nc(N(CCC)CCC)c(C#N)c21	Myeloid diff 2 active
COc1ccc(OC)c(NS(=O)(=O)c2ccc(SC)cc2)c1	none
CCN1C[C@@H]2[C@@H]3C(=O)N(Cc4ccccc4)C(=O)[C@@H]3[C@](Cc3ccccc3)(C1=O)N2C(=O)c1ccc(C(F)(F)F)cc1	Myeloid diff 2 active (no result: Platelet DG rel, VLA-4 inh)
C[N+]1(C)CC2=Cc3ccccc3CC2C1 (stereo not given)	none
CCC(C)CN1C(=O)CSCC1(C)C(=O)NC(C)C (stereo not given)	none (no result: Platelet DG rel, VLA-4 inh)
CC(C)Cn1c(SCC(=O)N2CCOCC2)nc2ccccc2c1=O	none (no result: Platelet DG rel)
Cc1cccc2cc(C#N)c(SCC(=O)Nc3ccccc3N3CCOCC3)nc12	Myeloid diff 2 active
COc1cc2c(=O)n(CCC(=O)NCC3CCCO3)c(=O)n(CC(=O)Nc3ccc(F)cc3)c2cc1OC (stereo not given)	none
CCCn1c(=N)n(CC(O)COc2ccc(C)cc2)c2ccccc21 (stereo not given)	none
Cc1nnc(-c2cccc(Br)c2)c2cn(-c3ccccc3Cl)nc12	none
O=C(Nc1ccc([N+](=O)[O-])cc1)Nc1ccc(OC(F)F)c(Cl)c1	none (no result: Platelet DG rel)
Cc1ccc(C)c(Oc2cc(F)nc(N)n2)c1	Myeloid diff 2 active
COc1ccc(C=O)cc1COc1c(F)c(F)cc(F)c1F	Myeloid diff 2 active
CCOC(=O)C1=C(COC(=O)c2cc(Br)c(Br)s2)NC(=O)NC1C (stereo not given)	none
O=C1N(Cc2cccc(Cl)c2)C[C@@H]2C[C@@H](c3cccc4ncccc34)N3CCC[C@@]123	none
OCC1CCCC(n2cnc3c(=S)nc[nH]c32)O1 (stereo not given)	Myeloid diff 2 active
CCOc1ccc(NC(=O)CN2C(=O)COc3ccccc32)cc1	none
Oc1ccc(/C=N/NC(=S)N/N=C/c2ccc(O)cc2)cc1	Platelet DG rel 115
CSc1ccc(/C=N/NC(=O)c2cccc(O)c2)cc1	Platelet DG rel 72
C[C@@H]1CN([C@@H](C)CO)C(=O)CCCn2cc(nn2)CO[C@H]1CN(C)S(=O)(=O)c1ccc(Oc2ccccc2)nc1	none (no result: Platelet DG rel, VLA-4 inh)
Cc1cc(=O)oc2cc(OCC(=O)NCCc3ccccc3)ccc12	Myeloid diff 2 active
COc1ccccc1N1C(=O)N(CC(=O)C(C)(C)C)c2ccccc2S1(=O)=O	none
O=C(Nc1ccccc1)C1Cc2c(-c3cccc(F)c3)ccnc2O1 (stereo not given)	none (no result: Platelet DG rel, VLA-4 inh)
CCN(CC)c1ccc(/C=N/NC(=O)c2ccoc2C)c(O)c1	Platelet DG rel 117 (no result: Myeloid diff 2)
CC(=O)Nc1cccc(NC(=O)C(C)N2c3cccc4cccc(c34)S2(=O)=O)c1 (stereo not given)	none
COc1ccc(S(=O)(=O)N2CCCC(C(=O)NC3CC3)C2)cc1Cl (stereo not given)	none
Cc1ccc(NC(=O)CC(=O)c2ccccc2)cc1C	none
CCO[C@@H]1OC(C(=O)N2CCOCC2)=C[C@H](C2CCCCC2)[C@H]1CCCO	Myeloid diff 2 active
C[C@H](CO)N1C[C@H](C)[C@@H](CN(C)CC2CC2)OCc2cnnn2CCCC1=O	Myeloid diff 2 active (no result: Platelet DG rel, VLA-4 inh)
COc1ccccc1N1CCN(S(=O)(=O)CCNC(=O)CC2CCCC2)CC1	none (no result: Platelet DG rel, VLA-4 inh)
COc1ccc(-n2ncc3c2CC(C)(C)CC3NC(=O)CCN2CCCCC2=O)cc1 (stereo not given)	Myeloid diff 2 active
O=C(CSc1nnc2c3ccccc3c3ccccc3c2n1)Nc1ccccc1F	Platelet DG rel 55 (no result: Myeloid diff 2)
C=CCC1(/C=N/O)CCOC(C)(C)C1 (stereo not given)	none
Cc1ccc(-n2cc3c(-c4cccc(Br)c4)nnc(C)c3n2)cc1	Myeloid diff 2 active
O=C1N=C(N2CCCC2)S/C1=C\c1ccccc1	Myeloid diff 2 active
N=C1C(c2ccccc2)=C(O)CN1NC(=O)c1ccccc1	Myeloid diff 2 active
CCN1C(=O)[C@@H]2Cc3c([nH]c4ccccc34)C(c3cc(OC)c(OC)c(OC)c3)N2C1=S (stereo not given in full)	Myeloid diff 2 active
COC1=CC2(O)CCCC2=CC1=O (stereo not given)	Myeloid diff 2 active
C[C@H]1CN([C@@H](C)CO)C(=O)CCCn2cc(nn2)CO[C@@H]1CN(C)S(=O)(=O)c1ccc(Oc2ccccc2)nc1	Myeloid diff 2 active (no result: Platelet DG rel, VLA-4 inh)
O=C(N/N=C/c1cccc2ccccc12)c1n[nH]c2c1CCCC2	Myeloid diff 2 active
Nc1cc2nc3ccccc3oc-2cc1=O	SENP1 inh 33 (no result: Platelet DG rel)
COc1cc2c(cc1OC)-c1cc(N3CCCCCC3)nc(=O)n1CC2	Platelet DG rel 54
CC(C)CN(CC(C)C)S(=O)(=O)N1CCC(C(=O)NCc2ccc3c(c2)OCO3)CC1	none
Cc1cccc(-c2c(NC(=O)c3ccco3)oc3c(C)cccc3c2=O)c1	Myeloid diff 2 active
